Most compounds without a hit are left out; they make up all but 3.5% or so of the library.
FN deposition inh: fibronectin deposition inhibition; AH1F fibroblasts, Alexa488-fibronectin deposition fluorescence, overnight; inhibition, % at 12.6 µM; 350,000 compounds, 0.086% hits; AID 743247;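 active = mean inhibition across replicates of 30% or more, regardless of how many single replicates reach that level; inconclusive = mean under 30% yet at least half of replicates reach 30%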
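Assay system: AH1F fibroblast monolayer, labelled fibronectin deposition. Amount: 10000 cells per well. Also added: labelled fibronectin 24 nM. Compound: single-point pinned compound. Incubation: cell attachment 1 h, compound and FN exposure overnight. Detection: fluorescence after three HBSS washes, excitation 485 nm, emission 525 nm. Read-out: inhibition of fibronectin deposition signal.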
PglD DTNB: blocks C. jejuni PglD acetyltransferase activity; purified PglD enzyme, DTNB colorimetric CoA detection; inhibition, % at 12.5 µM; 360,000 compounds, 0.098% hits; AID 602405; in the data active = inhibition above about 16%, passing the limit was not always enough; inconclusive = no clear call, values can overlap the other calls
DENV2 CPE: DENV2-induced cell death inhibition; AID 651640; 350,000 compounds, 1.7% hits; DENV2-infected cells, cytopathic effect rescue, plate reader; CPE inhibition, % at 9.99 µM; in the data active = CPE inhibition above about 20%, passing the limit was not always enough; inconclusive = no clear call, values can overlap the other calls; tested in BHK-21 cells
PGC1a acetyl inh: modulators of PGC1a acetylation. 350,000 compounds, 0.17% hits. U2OS PGC1a acetylation, AlphaScreen anti-acetyl-lysine; with virally co-expressed GCN5 acetyltransferase. AID 651687. inhibition, % at 15.6 µM;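 active = every replicate shows inhibition of at least 40%; inconclusive = mean inhibition at least 40% but some replicate below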
rRNA inh HTS: inhibitors of bacterial rRNA selective over humanized ribosomes | E. coli WT GFP vs humanized-ribosome RFP mutants, fluorescence, 24 h; hits give low values; DMSO median 0, no signal -100 | 350,000 compounds, 1.6% hits | GFP signal change (wild-type ribosome), % (test concentration not listed);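 active = significant combined selectivity score with lowered wild-type GFP, culture density cut under 30%, mutant RFP and density less affected; inactive = any of these conditions unmet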
HIV Env fusion: inhibitors of HIV Env-mediated cell fusion. HeLa-JRFL Env/CEM21 cell fusion, luciferase. inhibition, % at 12.3 µM. 360,000 compounds, 1.1% hits. AID 651610;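 active = mean replicate inhibition score of at least 50 and every replicate individually at or above 50; inconclusive = only one of the two criteria met; inactive = mean below 50 and not all replicates reaching 50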
Each line names hits and unclear results; the compound was inactive in the other large screens; ! = repeats disagree; [ ] = another dose, or the depositor's remark.

CC(C)C[C@@H](COCc1cccc(C(F)(F)F)c1)N1CCN(C(=O)c2ccc(C(F)(F)F)cc2)CCC1=O	HIV Env fusion 62 (no result: PglD DTNB, PGC1a acetyl inh)
Cc1cccc(C)c1NC(=O)C1(C)CSCC(=O)N1Cc1cccc(C(F)(F)F)c1 (stereo not given)	DENV2 CPE 34 (no result: PglD DTNB, PGC1a acetyl inh)
C[C@@H]1CN([C@H](C)CO)C(=O)Cc2cc(NC(=O)Cc3ccccc3)ccc2O[C@@H]1CN(C)S(=O)(=O)c1ccc(Cl)cc1	none (no result: HIV Env fusion)
O=C(c1cccs1)c1sccc1Cc1ccccc1	rRNA inh HTS -15.9 (no result: FN deposition inh)
CC(C)NC(=O)Nc1ccc2c(c1)C(=O)N(C)[C@H]1CC[C@@H](CC(=O)NC3CCCCC3)O[C@@H]1CO2	none
Cc1ccc(CN2C(=O)CN(S(C)(=O)=O)CC2(C)C(=O)NC(C)C)cc1 (stereo not given)	none (no result: FN deposition inh, PglD DTNB, PGC1a acetyl inh)
CCC1CCCCN1S(=O)(=O)c1ccc(NC(=O)c2ccncc2)cc1 (stereo not given)	HIV Env fusion 63 (no result: FN deposition inh, PGC1a acetyl inh)
COc1ccc(CN(C)C[C@H]2OCCCC[C@H](C)Oc3ccc(NS(=O)(=O)c4cn(C)cn4)cc3C(=O)N([C@H](C)CO)C[C@@H]2C)cc1	none (no result: FN deposition inh)
c1ccc2c(-c3cccc4nccn34)cncc2c1	HIV Env fusion 55 (no result: PGC1a acetyl inh)
Cc1onc(-c2ccccc2)c1C(=O)Nc1sc2c(c1C#N)CCC2	HIV Env fusion 67 (no result: DENV2 CPE, rRNA inh HTS)
CCCCCCCN1C(Nc2ccccc2)=NC[C@@H]1Cc1ccccc1	none
C/C=C/c1ccc2c(c1)O[C@@H](CN(C)Cc1ccc(F)cc1)[C@H](C)CN([C@@H](C)CO)S2(=O)=O	none
CCCNC(=O)N(C)C[C@@H]1Oc2cc(-c3ccccc3)ccc2S(=O)(=O)N([C@H](C)CO)C[C@@H]1C	none (no result: FN deposition inh)
Cc1noc(C)c1NC(=O)N(C)C[C@H]1OCCCC[C@@H](C)Oc2ccc(NC(=O)NC(C)C)cc2C(=O)N([C@H](C)CO)C[C@H]1C	none (no result: FN deposition inh)
C[C@H]1CCCCO[C@H](CN(C)Cc2ccc(C(F)(F)F)cc2)[C@@H](C)CN([C@@H](C)CO)C(=O)c2cc(NC(=O)c3ccccc3)ccc2O1	HIV Env fusion 59.4[16.7 µM] (no result: FN deposition inh)
N#C[C@H]1[C@@H](c2ccccc2-c2ccccc2)[C@@H](CO)N1C(=O)Cc1cccnc1	none (no result: PglD DTNB, DENV2 CPE, PGC1a acetyl inh, HIV Env fusion)
CCCN(CC1CC1)C(=O)CSc1ncnc2sccc12	rRNA inh HTS -18 (no result: PglD DTNB, DENV2 CPE)
COc1ccc(C(=O)CSc2ccc(-c3ccccc3)nn2)cc1	none (no result: DENV2 CPE, rRNA inh HTS)
CCS(=O)(=O)c1ncc(Cl)c(C(=O)Nc2ccc(C)cc2)n1	none (no result: PGC1a acetyl inh)
Cc1ccc(CNC(=O)C(CC(C)C)OC(=O)c2ccco2)cc1 (stereo not given)	DENV2 CPE 30 (no result: PGC1a acetyl inh)
COc1ccc(S(=O)(=O)Nc2ccc3c(c2)C(=O)N([C@@H](C)CO)C[C@H](C)[C@@H](CN(C)Cc2ccc4c(c2)OCO4)OCCCC[C@@H](C)O3)cc1	DENV2 CPE 24
COC(=O)/C(=C\Nc1cccc(Cl)c1C)c1ncc(C(F)(F)F)cc1Cl	PGC1a acetyl inh 41 (no result: FN deposition inh, PglD DTNB, DENV2 CPE, rRNA inh HTS, HIV Env fusion)
O=C(O)[C@H]1CCCC[C@H]1C(=O)Nc1ccc(Nc2ccccc2)cc1	none (no result: DENV2 CPE, rRNA inh HTS)
CC(Nc1nc(-c2ccc(F)cc2)cs1)c1nc2cc(Cl)c(N3CCCCC3)cc2n1CCCO (stereo not given)	HIV Env fusion 78 (no result: DENV2 CPE)
CN(Cc1c(F)cccc1Cl)C(=O)c1ccc(NS(=O)(=O)c2ccc3[nH]c(=O)[nH]c3c2)cc1	rRNA inh HTS -22 (no result: PGC1a acetyl inh)
OCC#CCSc1nnc(-c2cccc3ccccc23)o1	DENV2 CPE 92.8
CN(C)C(=O)c1cccc(-c2ccc(C3[C@H]4CNC[C@@H]3N4C(=O)Nc3cc(F)ccc3F)cc2)c1 (stereo not given in full)	none (no result: PglD DTNB, HIV Env fusion)
CCOc1ccc(-c2cccc(NS(=O)(=O)c3ccccc3[N+](=O)[O-])c2)nn1	HIV Env fusion 94
CN1C(=O)c2cc(NC(=O)c3cnccn3)ccc2OC[C@@H]2O[C@@H](CC(=O)NCC3CCCCC3)CC[C@H]21	DENV2 CPE 30 (no result: PGC1a acetyl inh)
C[C@@H]1CN([C@@H](C)CO)C(=O)c2cc(NC(=O)Cc3cn(C)c4ccccc34)ccc2O[C@H]1CN(C)Cc1ccc2c(c1)OCO2	none (no result: HIV Env fusion)
COc1cccc(NC(=O)C(C)OC(=O)c2n[nH]c3ccccc23)c1 (stereo not given)	rRNA inh HTS -27
CCCNC(=O)C[C@@H]1C[C@H]2c3cc(NS(=O)(=O)c4ccc(F)cc4)ccc3O[C@H]2[C@H](CO)O1	none
CCCC(=O)N1CCN(c2nc3ccc(Br)cc3s2)CC1	none
CC(C)NC(=O)N(C)C[C@@H]1Oc2c(NC(=O)NC3CCCCC3)cccc2C(=O)N([C@H](C)CO)C[C@@H]1C	none (no result: FN deposition inh)
COc1ccc(CNC(=O)CNC(c2ccccc2)c2ccccc2)cc1OC	rRNA inh HTS -28 (no result: PGC1a acetyl inh)
CCOC(=O)c1sc2ncc([N+](=O)[O-])cc2c1N	rRNA inh HTS -36 (no result: PglD DTNB, PGC1a acetyl inh)
Cc1cccc(-n2ncc3c(NC(C)C)ncnc32)c1	FN deposition inh 31
CN(C)C(=O)C[C@@H]1CC[C@@H]2[C@@H](COc3ccc(NC(=O)C4CC4)cc3C(=O)N2C)O1	none (no result: HIV Env fusion)
Cc1ccc(C23OCCN2CCn2nc4ccccc4c23)cc1 (stereo not given)	DENV2 CPE 74
C[C@H](CO)N1C[C@H](C)[C@@H](CN(C)S(=O)(=O)c2ccc(F)cc2)Oc2c(NS(=O)(=O)c3cn(C)cn3)cccc2C1=O	none (no result: PglD DTNB, DENV2 CPE, PGC1a acetyl inh, HIV Env fusion)
CN(C)CC(=O)N[C@@H]1CC[C@@H](CCn2cc(C3CCCCC3)nn2)O[C@H]1CO	DENV2 CPE 24
Cc1cc(Br)c(OCc2ccc(C(=O)N/N=C3\CC(=O)CC(C)(C)C3)cc2)c(Br)c1	DENV2 CPE 76 (no result: PglD DTNB, PGC1a acetyl inh, HIV Env fusion)
COc1ccc(S(=O)(=O)Nc2ccc3c(c2)C(=O)N([C@@H](C)CO)C[C@H](C)[C@H](CN(C)Cc2ccc4c(c2)OCO4)OCCCC[C@@H](C)O3)cc1	none
O=C1C(Nc2ccccc2)=C/C(=N/S(=O)(=O)c2cccs2)c2ccccc21	PGC1a acetyl inh 59 (no result: FN deposition inh, DENV2 CPE, rRNA inh HTS, HIV Env fusion)
CC1(C(=O)NCc2ccccc2)CSCC(=O)N1CCc1c[nH]c2ccccc12 (stereo not given)	rRNA inh HTS -41.0 (no result: PglD DTNB, PGC1a acetyl inh)
C[C@H]1CN([C@@H](C)CO)C(=O)c2cc(NC(=O)CCCN(C)C)ccc2O[C@H]1CN(C)C(=O)Nc1cccc2ccccc12	none (no result: HIV Env fusion)
C[C@H](CO)N1C[C@H](C)[C@H](CN(C)C(=O)CN(C)C)Oc2ncc(/C=C/c3ccccc3)cc2C1=O	none
Cc1cc(-n2c(C)cc(C(=O)CSc3ncnc4ccccc34)c2C)no1	HIV Env fusion 51 (no result: DENV2 CPE, rRNA inh HTS)
O=C(NCCO)c1cc2c([nH]c3ccccc32)c(-c2ccccc2)n1	rRNA inh HTS -28 (no result: FN deposition inh)

Screening data from PubChem BioAssay.
